Measured values published in ChEMBL document CHEMBL1144859, “Synthesis and evaluation of homodimeric GnRHR antagonists having a rigid bis-propargylated benzene core” (Bioorg Med Chem, 2008).

Experiments:
[1] = target: T1, Gonadotropin-releasing hormone receptor (Homo sapiens) (UniProt P30968); assay: Antagonist activity at human recombinant GnRHR expressed in CHOK1 cells assessed as reduction in luminescence signal at 3 uM by luciferase reporter gene assay; format: functional, cell-based; conditions: CHO-K1
T1 sequence (whole entry): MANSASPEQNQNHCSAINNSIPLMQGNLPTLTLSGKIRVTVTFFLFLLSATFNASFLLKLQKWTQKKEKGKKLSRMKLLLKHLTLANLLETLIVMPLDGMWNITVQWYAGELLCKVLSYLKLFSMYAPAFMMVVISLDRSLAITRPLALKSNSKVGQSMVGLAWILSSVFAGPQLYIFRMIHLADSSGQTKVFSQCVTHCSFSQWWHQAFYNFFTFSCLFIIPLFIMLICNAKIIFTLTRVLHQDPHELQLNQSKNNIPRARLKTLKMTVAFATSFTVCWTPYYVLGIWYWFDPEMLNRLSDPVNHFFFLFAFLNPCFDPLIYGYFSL
In short: (§1)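 CHO-K1 cells stably expressing human GnRHR plus NFAT-luciferase reporter, grown in DMEM/10% FBS with geneticin, harvested and suspended in DMEM with insulin, apo-transferrin and 3% DMSO (7500 cells/well). Compounds (10 μM to 0.3 nM final, half-log) preincubated 30 min, then GnRH 3 nM final (EC80) for 4 h; luciferase substrate added, 1 h at room temperature in the dark; luminescence read.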

[2] = target: T1, Gonadotropin-releasing hormone receptor (Homo sapiens); assay: Antagonist activity at human recombinant GnRHR expressed in CHOK1 cells assessed as reduction in luminescence signal at 10 uM by luciferase reporter gene assay; format: functional, cell-based; conditions: CHO-K1; in short: as §1
[3] = target: T2, Gonadotropin-releasing hormone receptor (Homo sapiens, UniProt P30968); assay: Displacement of [125I]triptorelin from human GnRHR expressed in CHO cells; format: cell-based
T2 sequence (P30968 whole entry): T1 sequence (whole entry)
In short: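 Membranes from CHO cells stably expressing human GnRHR (20 μg protein) in 50 mM Tris-HCl pH 7.4, 2 mM MgCl2, 0.1% BSA, with 30,000 cpm [125I]triptorelin and five competitor concentrations, 45 min at 22 °C. Nonspecific binding was set with 1 μM ganirelix. Samples were filtered on PEI-soaked GF/B and counted by gamma counter.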

[4] = target: T2, Gonadotropin-releasing hormone receptor; assay: Antagonist activity at human recombinant GnRHR expressed in CHOK1 cells assessed as reduction in luminescence signal by luciferase reporter gene assay; format: functional, cell-based, CHO-K1; in short: as §1
[5] = Cytotoxicity against human GnRHR expressing CHO cells assessed as cell viability at 10 uM after 4 hrs; format: cell-based, Cricetulus griseus; conditions: chinese hamster, read-out: Activity
In short: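 CHO cells with human GnRHR and luciferase reporter, plated in assay medium with or without 10 μM compound, 4 h at 37 °C. Cells were then trypsinised and suspended in PBS, mixed 1:1 with 0.8% trypan blue, and live cells were counted by hemocytometer.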

| SMILES | Efficacy [1] [%] | Efficacy [2] [%] | Ki [3] [nM] | IC50 [4] [nM] | viability at 4 h, 10 µM [5] [%] |
| --- | --- | --- | --- | --- | --- |
| CCNC(=O)Nc1ccc(-c2nc3n(Cc4c(F)cccc4F)cc(C(=O)OCC)c(=O)n3c2CN(CC(=O)N[C@H](C(=O)NCC#Cc2ccc(C#CCNC(=O)[C@@H](NC(=O)CN(Cc3ccccc3)Cc3c(-c4ccc(NC(=O)NCC)cc4)nc4n(Cc5c(F)cccc5F)cc(C(=O)OCC)c(=O)n34)C(C)C)cc2)C(C)C)Cc2ccccc2)cc1 | 31 | 34 | 720 |  |  |
| CCNC(=O)Nc1ccc(-c2nc3n(Cc4c(F)cccc4F)cc(C(=O)OCC)c(=O)n3c2CN(CC(=O)N[C@H](C(=O)NCC#Cc2cccc(C#CCNC(=O)[C@@H](NC(=O)CN(Cc3ccccc3)Cc3c(-c4ccc(NC(=O)NCC)cc4)nc4n(Cc5c(F)cccc5F)cc(C(=O)OCC)c(=O)n34)C(C)C)c2)C(C)C)Cc2ccccc2)cc1 | 28 | 43 | 2200 |  |  |
| CCNC(=O)Nc1ccc(-c2nc3n(Cc4c(F)cccc4F)cc(C(=O)OCC)c(=O)n3c2CN(CC(=O)NCC(=O)NCC#Cc2ccccc2)Cc2ccccc2)cc1 | 92 | 95 | 170 | 460 |  |
| CCNC(=O)Nc1ccc(-c2nc3n(Cc4c(F)cccc4F)cc(C(=O)OCC)c(=O)n3c2CN(CC(=O)N[C@H](C(=O)NCC#Cc2ccccc2)C(C)C)Cc2ccccc2)cc1 | 64 | 60 | 770 | 520 |  |
| CCNC(=O)Nc1ccc(-c2nc3n(Cc4c(F)cccc4F)cc(C(=O)OCC)c(=O)n3c2CN(CC(=O)N2CCC[C@H]2C(=O)NCC#Cc2cccc(C#CCNC(=O)[C@@H]3CCCN3C(=O)CN(Cc3ccccc3)Cc3c(-c4ccc(NC(=O)NCC)cc4)nc4n(Cc5c(F)cccc5F)cc(C(=O)OCC)c(=O)n34)c2)Cc2ccccc2)cc1 | 31 | 67 | 930 |  |  |
| CCNC(=O)Nc1ccc(-c2nc3n(Cc4c(F)cccc4F)cc(C(=O)OCC)c(=O)n3c2CN(CC(=O)NCCCCCC(=O)NCC#Cc2ccccc2)Cc2ccccc2)cc1 | 97 | 99 | 380 | 440 |  |
| CCNC(=O)Nc1ccc(-c2nc3n(Cc4c(F)cccc4F)cc(C(=O)OCC)c(=O)n3c2CN(CC(=O)N2CCC[C@H]2C(=O)NCC#Cc2ccccc2)Cc2ccccc2)cc1 | 87 | 89 | 260 | 560 |  |
| CCNC(=O)Nc1ccc(-c2nc3n(Cc4c(F)cccc4F)cc(C(=O)OCC)c(=O)n3c2CN(CC(=O)NCCCCCC(=O)NCC#Cc2cccc(C#CCNC(=O)CCCCCNC(=O)CN(Cc3ccccc3)Cc3c(-c4ccc(NC(=O)NCC)cc4)nc4n(Cc5c(F)cccc5F)cc(C(=O)OCC)c(=O)n34)c2)Cc2ccccc2)cc1 | 44 | 58 | 930 |  |  |
| CCNC(=O)Nc1ccc(-c2nc3n(Cc4c(F)cccc4F)cc(C(=O)OCC)c(=O)n3c2CN(CC(=O)NCCCCCC(=O)NCC#Cc2ccc(C#CCNC(=O)CCCCCNC(=O)CN(Cc3ccccc3)Cc3c(-c4ccc(NC(=O)NCC)cc4)nc4n(Cc5c(F)cccc5F)cc(C(=O)OCC)c(=O)n34)cc2)Cc2ccccc2)cc1 | 54 | 67 | 620 |  |  |
| CCNC(=O)Nc1ccc(-c2nc3n(Cc4c(F)cccc4F)cc(C(=O)OCC)c(=O)n3c2CN(CC(=O)N2CCC(C(=O)NCC#Cc3ccc(C#CCNC(=O)C4CCN(C(=O)CN(Cc5ccccc5)Cc5c(-c6ccc(NC(=O)NCC)cc6)nc6n(Cc7c(F)cccc7F)cc(C(=O)OCC)c(=O)n56)CC4)cc3)CC2)Cc2ccccc2)cc1 | 35 | 48 | 510 |  |  |
| CCNC(=O)Nc1ccc(-c2nc3n(Cc4c(F)cccc4F)cc(C(=O)OCC)c(=O)n3c2CN(CC(=O)N[C@@H](C)C(=O)NCC#Cc2ccccc2)Cc2ccccc2)cc1 | 63 | 61 | 1600 | 1100 |  |
| CCNC(=O)Nc1ccc(-c2nc3n(Cc4c(F)cccc4F)cc(C(=O)OCC)c(=O)n3c2CN(CC(=O)N[C@@H](C)C(=O)NCC#Cc2ccc(C#CCNC(=O)[C@H](C)NC(=O)CN(Cc3ccccc3)Cc3c(-c4ccc(NC(=O)NCC)cc4)nc4n(Cc5c(F)cccc5F)cc(C(=O)OCC)c(=O)n34)cc2)Cc2ccccc2)cc1 | 42 | 52 | 480 |  |  |
| CCNC(=O)Nc1ccc(-c2nc3n(Cc4c(F)cccc4F)cc(C(=O)OCC)c(=O)n3c2CN(CC(=O)NCC(=O)NCC#Cc2ccc(C#CCNC(=O)CNC(=O)CN(Cc3ccccc3)Cc3c(-c4ccc(NC(=O)NCC)cc4)nc4n(Cc5c(F)cccc5F)cc(C(=O)OCC)c(=O)n34)cc2)Cc2ccccc2)cc1 | 34 | 59 | 530 |  |  |
| CCNC(=O)Nc1ccc(-c2nc3n(Cc4c(F)cccc4F)cc(C(=O)OCC)c(=O)n3c2CN(CC(=O)NCCCC(=O)NCC#Cc2ccccc2)Cc2ccccc2)cc1 | 97 | 96 | 580 | 680 | 95 |
| CCNC(=O)Nc1ccc(-c2nc3n(Cc4c(F)cccc4F)cc(C(=O)OCC)c(=O)n3c2CN(CC(=O)NCC(=O)NCC#Cc2cccc(C#CCNC(=O)CNC(=O)CN(Cc3ccccc3)Cc3c(-c4ccc(NC(=O)NCC)cc4)nc4n(Cc5c(F)cccc5F)cc(C(=O)OCC)c(=O)n34)c2)Cc2ccccc2)cc1 | 20 | 9 | 1100 |  |  |
| CCNC(=O)Nc1ccc(-c2nc3n(Cc4c(F)cccc4F)cc(C(=O)OCC)c(=O)n3c2CN(CC(=O)NCCCC(=O)NCC#Cc2ccc(C#CCNC(=O)CCCNC(=O)CN(Cc3ccccc3)Cc3c(-c4ccc(NC(=O)NCC)cc4)nc4n(Cc5c(F)cccc5F)cc(C(=O)OCC)c(=O)n34)cc2)Cc2ccccc2)cc1 | 68 | 85 | 600 |  | 95 |
| CCNC(=O)Nc1ccc(-c2nc3n(Cc4c(F)cccc4F)cc(C(=O)OCC)c(=O)n3c2CN(CC(=O)N[C@@H](C)C(=O)NCC#Cc2cccc(C#CCNC(=O)[C@H](C)NC(=O)CN(Cc3ccccc3)Cc3c(-c4ccc(NC(=O)NCC)cc4)nc4n(Cc5c(F)cccc5F)cc(C(=O)OCC)c(=O)n34)c2)Cc2ccccc2)cc1 | 18 | 14 | 5300 |  |  |
| CCNC(=O)Nc1ccc(-c2nc3n(Cc4c(F)cccc4F)cc(C(=O)OCC)c(=O)n3c2CN(CC(=O)NCCCC(=O)NCC#Cc2cccc(C#CCNC(=O)CCCNC(=O)CN(Cc3ccccc3)Cc3c(-c4ccc(NC(=O)NCC)cc4)nc4n(Cc5c(F)cccc5F)cc(C(=O)OCC)c(=O)n34)c2)Cc2ccccc2)cc1 | 40 | 57 | 820 |  |  |
| CCNC(=O)Nc1ccc(-c2nc3n(Cc4c(F)cccc4F)cc(C(=O)OCC)c(=O)n3c2CN(CC(=O)N2CCC(C(=O)NCC#Cc3ccccc3)CC2)Cc2ccccc2)cc1 | 83 | 82 | 140 | 460 |  |
| CCNC(=O)Nc1ccc(-c2nc3n(Cc4c(F)cccc4F)cc(C(=O)OCC)c(=O)n3c2CN(CC(=O)N2CCC[C@H]2C(=O)NCC#Cc2ccc(C#CCNC(=O)[C@@H]3CCCN3C(=O)CN(Cc3ccccc3)Cc3c(-c4ccc(NC(=O)NCC)cc4)nc4n(Cc5c(F)cccc5F)cc(C(=O)OCC)c(=O)n34)cc2)Cc2ccccc2)cc1 | 46 | 65 | 740 |  |  |
| CCNC(=O)Nc1ccc(-c2nc3n(Cc4c(F)cccc4F)cc(C(=O)OCC)c(=O)n3c2CN(CC(=O)N2CCC(C(=O)NCC#Cc3cccc(C#CCNC(=O)C4CCN(C(=O)CN(Cc5ccccc5)Cc5c(-c6ccc(NC(=O)NCC)cc6)nc6n(Cc7c(F)cccc7F)cc(C(=O)OCC)c(=O)n56)CC4)c3)CC2)Cc2ccccc2)cc1 | 68 | 86 | 400 |  |  |
